Reference: ChEMBL document CHEMBL1142406, “2-Heteroarylimino-5-benzylidene-4-thiazolidinones analogues of 2-thiazolylimino-5-benzylidene-4-thiazolidinones with antimicrobial activity: synthesis and structure-activity relationship” (2008)
Values after ≈ are worked out from the molar mass of the structure shown. Active and inactive are the calls of the source. The calls are words filed in the database; no cut-off is given here.

Key:
[1] = test system: Staphylococcus haemolyticus; experiment: Antimicrobial activity against Staphylococcus haemolyticus by broth dilution technique; format: functional
Procedure, shortened: (§1)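 Broth dilution in Mueller Hinton Broth. Compounds are dissolved in DMSO (never above 1% v/v final) and serially diluted. MIC is the lowest concentration giving complete growth inhibition.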

Escherichia coli = experiment: Antimicrobial activity against Escherichia coli SPA27 upto 100 ug/ml by broth dilution technique; format: functional, organism-based; procedure, shortened: as §1
Saccharomyces cerevisiae = experiment: Antimicrobial activity against Saccharomyces cerevisiae ATCC 9763 upto 100 ug/ml by broth dilution technique; format: functional, organism-based
Procedure, shortened: (§2)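 Fungi are tested by Sabouraud Liquid Medium dilution. Compounds are in DMSO, with DMSO at most 1% v/v final. Inoculum is 1×10³ fungi/mL, incubated 48 h at 30 °C. MIC is the lowest concentration completely inhibiting growth. For MFC, 100 µL of clear mixtures is subcultured into 1 mL fresh medium and read after 48 h at 30 °C.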

[2] = test system: Staphylococcus epidermidis; experiment: Antimicrobial activity against Staphylococcus epidermidis ATCC 12228 by broth dilution technique
Bacillus thuringiensis = experiment: Antimicrobial activity against Bacillus thuringiensis var. kurstaki BGSC 4D1 by broth dilution technique; format: functional; details: serovar kurstaki; procedure, shortened: as §1
Priestia megaterium = experiment: Antimicrobial activity against Bacillus megaterium by broth dilution technique; format: functional; procedure, shortened: as §1
Micrococcus luteus = experiment: Antimicrobial activity against Sarcina lutea by broth dilution technique; format: functional; procedure, shortened: as §1
Haemophilus influenzae = experiment: Antimicrobial activity against Haemophilus influenzae by broth dilution technique; format: functional
Procedure, shortened: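 Haemophilus Test Medium broth dilution. Compounds in DMSO are added to final dilutions, with DMSO at most 1% v/v. MIC is the lowest concentration completely inhibiting growth.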

[3] = test system: Staphylococcus epidermidis; experiment: Antimicrobial activity against penicillin-resistant Staphylococcus epidermidis by broth dilution technique; format: functional
Procedure, shortened: (§3)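 Broth dilution in Mueller Hinton Broth with compounds predissolved in DMSO (at most 1% v/v). Final concentrations ranged from 100 to 0.0015, and the inoculum was 5.10⁴ bacteria/mL. Plates were incubated at 37 °C for 24 h. MIC was taken as the lowest concentration giving complete growth inhibition.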

Enterococcus faecium = experiment: Antimicrobial activity against Streptococcus faecium by broth dilution technique; format: functional; procedure, shortened: as §1
Staphylococcus aureus [4] = experiment: Antimicrobial activity against penicillin-resistant Staphylococcus aureus by broth dilution technique; format: functional; procedure, shortened: as §3
Streptococcus pyogenes = experiment: Antimicrobial activity against Streptococcus pyogenes by broth dilution technique; format: functional
Procedure, shortened: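 Tryptose Phosphate Broth dilution. Compounds are dissolved in DMSO, with DMSO at most 1% v/v final. MIC is taken as the lowest concentration with complete growth inhibition.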

Aspergillus niger = experiment: Antimicrobial activity against Aspergillus niger ATCC 6275 upto 100 ug/ml by broth dilution technique; format: functional, organism-based; procedure, shortened: as §2
Staphylococcus aureus [5] = experiment: Antimicrobial activity against Staphylococcus aureus ATCC 25923 by broth dilution technique; format: functional; procedure, shortened: as §1
Enterococcus faecalis = experiment: Antimicrobial activity against Streptococcus faecalis by broth dilution technique; format: functional; procedure, shortened: as §1
Bacillus subtilis = experiment: Antimicrobial activity against Bacillus subtilis ATCC 6633 by broth dilution technique; format: functional; procedure, shortened: as §1
Candida tropicalis = experiment: Antimicrobial activity against Candida tropicalis ATCC 1369 upto 100 ug/ml by broth dilution technique; format: functional, organism-based; procedure, shortened: as §2
Streptococcus agalactiae = experiment: Antimicrobial activity against Streptococcus agalactiae by broth dilution technique; format: functional; procedure, shortened: as §1

SMILES | MIC [1] [µg/mL] | Activity (Escherichia coli) | Activity (Saccharomyces cerevisiae) | MIC [2] [µg/mL] | MIC (Bacillus thuringiensis) [µg/mL] | MIC (Priestia megaterium) [µg/mL] | MIC (Micrococcus luteus) [µg/mL] | MIC (Haemophilus influenzae) [µg/mL] | MIC [3] [µg/mL] | MIC (Enterococcus faecium) [µg/mL] | MIC (Staphylococcus aureus [4]) [µg/mL] | MIC (Streptococcus pyogenes) [µg/mL] | Activity (Aspergillus niger) | MIC (Staphylococcus aureus [5]) [µg/mL] | MIC (Enterococcus faecalis) [µg/mL] | MIC (Bacillus subtilis) [µg/mL] | Activity (Candida tropicalis) | MIC (Streptococcus agalactiae) [µg/mL]
O=C1N/C(=N/c2nsc3ccccc23)S/C1=C\c1cccc([N+](=O)[O-])c1 | > 100 | inactive | inactive | > 100 | 1.5 (≈ 3.92 µM) | 0.7 (≈ 1.83 µM) | > 100 | 3 (≈ 7.84 µM) | > 100 | > 100 | > 100 | > 100 | inactive | > 100 | > 100 | > 100 | inactive | > 100
O=C1N/C(=N\c2nccs2)S/C1=C\c1ccccc1 | 6 (≈ 20.9 µM) | inactive | inactive | 6 (≈ 20.9 µM) | 3 (≈ 10.4 µM) | 0.7 (≈ 2.44 µM) | 3 (≈ 10.4 µM) | 0.7 (≈ 2.44 µM) | 50 (≈ 174 µM) | 25 (≈ 87 µM) | 25 (≈ 87 µM) | > 100 | inactive | 3 (≈ 10.4 µM) | 25 (≈ 87 µM) | 0.7 (≈ 2.44 µM) | inactive | 3 (≈ 10.4 µM)
O=C1N/C(=N\c2nc3ccccc3s2)S/C1=C\c1ccccc1[N+](=O)[O-] | – | inactive | inactive | – | – | – | – | > 100 | – | – | – | – | inactive | > 100 | – | > 100 | inactive | –
O=C1N/C(=N/c2nsc3ccccc23)S/C1=C\c1ccccc1Cl | – | inactive | inactive | – | – | – | – | > 100 | – | – | – | – | inactive | > 100 | – | > 100 | inactive | –
O=C1N/C(=N\c2nc3ccccc3s2)S/C1=C\c1cccc(Cl)c1 | > 100 | inactive | inactive | 6 (≈ 16.1 µM) | 6 (≈ 16.1 µM) | 12 (≈ 32.3 µM) | 12 (≈ 32.3 µM) | > 100 | 12 (≈ 32.3 µM) | > 100 | 25 (≈ 67.2 µM) | > 100 | inactive | 25 (≈ 67.2 µM) | > 100 | 12 (≈ 32.3 µM) | inactive | > 100
O=C1N/C(=N\c2nccs2)S/C1=C\c1ccccc1[N+](=O)[O-] | 12 (≈ 36.1 µM) | inactive | inactive | 12 (≈ 36.1 µM) | 6 (≈ 18.1 µM) | 3 (≈ 9.03 µM) | 12 (≈ 36.1 µM) | 0.7 (≈ 2.11 µM) | 25 (≈ 75.2 µM) | 25 (≈ 75.2 µM) | 3 (≈ 9.03 µM) | 25 (≈ 75.2 µM) | inactive | 6 (≈ 18.1 µM) | 50 (≈ 150 µM) | 6 (≈ 18.1 µM) | inactive | 12 (≈ 36.1 µM)
COc1cc(/C=C2\S/C(=N/c3nc4ccccc4s3)NC2=O)ccc1O | > 100 | inactive | inactive | 6 (≈ 15.6 µM) | 6 (≈ 15.6 µM) | 12 (≈ 31.3 µM) | 12 (≈ 31.3 µM) | > 100 | 12 (≈ 31.3 µM) | > 100 | 6 (≈ 15.6 µM) | > 100 | inactive | 6 (≈ 15.6 µM) | > 100 | > 100 | inactive | > 100
O=C1N/C(=N\c2nc3ccccc3s2)S/C1=C\c1cccc([N+](=O)[O-])c1 | > 100 | inactive | inactive | 6 (≈ 15.7 µM) | 6 (≈ 15.7 µM) | 12 (≈ 31.4 µM) | 6 (≈ 15.7 µM) | > 100 | 6 (≈ 15.7 µM) | > 100 | 6 (≈ 15.7 µM) | > 100 | inactive | 6 (≈ 15.7 µM) | > 100 | 12 (≈ 31.4 µM) | inactive | > 100
O=C1CSC(Nc2nccs2)=N1 | – | inactive | inactive | – | – | – | – | 1.5 (≈ 7.53 µM) | – | – | – | – | inactive | > 100 | – | 50 (≈ 251 µM) | inactive | –
